# Published values gathered from unrelated publications.
# Compare with care: the assays were run in different laboratories.
# Target: Mitogen-activated protein kinase kinase kinase 14 (MAP3K14, Homo sapiens, UniProt Q99558)
Structure (SMILES),test,conditions,remaining binding [%]
Cc1cnc(Nc2ccc(C(=O)N3CCC(N4CCCC4)CC3)cc2)nc1-c1cc2ccccc2s1,"binding, competition with immobilised ligand",1 µM,100
C[C@@H](c1ccc(-n2cnc3c(N)ncnc32)cc1)N1CCc2nn(C)c(Cc3ccccc3)c2C1=O,"binding, competition with immobilised ligand",0.1 µM,100
CNC(=O)[C@@H]1CC[C@@H](n2c(-c3ccc4cnccc4c3)nc3ccc(C(=O)NCc4cccc(C(N)=O)c4)cc32)C1,"binding, competition with immobilised ligand",1 µM,100
CN(C)c1nccc(-c2cnn3ncccc23)n1,"binding, competition with immobilised ligand",1 µM,74
Nc1ncc2c(n1)-c1c([nH]c3ccc(C#CC4CC4)cc13)CCCC2,"binding, competition with immobilised ligand",1 µM,73
CN(CCCC(F)(F)F)c1nccc(-c2cnn3ncccc23)n1,"binding, competition with immobilised ligand",1 µM,100
CN1CCN(c2cnc3c(C4CCN(C(=O)c5ccc(OC(F)(F)F)cc5N)CC4)ncnc3c2)CC1,"cell-free assay, competition with immobilised ligand",1 µM,100
COc1ccnn2ncc(-c3ccnc(N(C)C)n3)c12,binding,1 µM,78
CNCc1ccccc1-c1csc([C@@H](C)Nc2nc(C)nc3cc(OC)c(OC)cc23)c1,"cell-free assay, competition with immobilised ligand",1 µM,93
O=C(Nc1c[nH]nc1C(=O)NC1CCNCC1)c1cc(F)cc(F)c1,"binding, competition with immobilised ligand",1 µM,100
COc1cnc(Nc2cccc(S(N)(=O)=O)c2)nc1N1CCN(c2ccccc2)CC1,"binding, competition with immobilised ligand",1 µM,96
CCCCN(CCCC)C(=O)CN1C[C@@H](c2cc(OC)c3c(c2)OCO3)[C@H](C(=O)O)[C@H]1CC(C)(C)CCC,"cell-free assay, competition with immobilised ligand",1 µM,100
O=C(c1ccc(Nc2nccc(-c3cc4ccccc4s3)n2)cc1)N1CCC(N2CCCC2)CC1,"binding, competition with immobilised ligand",1 µM,59
C=CC(=O)N1CCC(C(=O)NCC(=O)N2CCN(c3nc(-c4cnc(N)nc4C(F)F)nc(N4CCOCC4)n3)CC2)CC1,"binding, competition with immobilised ligand",1 µM,89
O=C(NS(=O)(=O)c1ccc(NCC2CCOCC2)c([N+](=O)[O-])c1)c1ccc(N2CCN(Cc3ccc(C(F)(F)F)cc3-c3ccc(Cl)cc3)CC2)cc1Oc1cnc2[nH]ccc2c1,"cell-free assay, competition with immobilised ligand",1 µM,65
c1cnn2ncc(-c3ccnc(N4CCC45COC5)n3)c2c1,"binding, competition with immobilised ligand",1 µM,44
CN(c1ccnc(CNc2nc(Nc3ccc4c(c3)CC(=O)N4)ncc2C(F)(F)F)n1)S(C)(=O)=O,"cell-free assay, competition with immobilised ligand",1 µM,65
N[C@@H]1CCN(c2nccc(-c3cnn4ncccc34)n2)C1,binding,1 µM,91
CN(C)C(=O)Cn1cc(-c2nc(C3(c4ccc(-c5cnc(N)nc5)cc4)CC3)no2)cn1,"cell-free assay, competition with immobilised ligand",1 µM,83
CC1CCCN1c1nccc(-c2cnn3ncccc23)n1 (centres unmarked),"binding, competition with immobilised ligand",1 µM,100
